Screening data (PubChem)
TAAR1 antag = human TAAR1 antagonism; Q96RJ0; inhibition, % at 3 µM; CHO RD-HGA16 TAAR1, Fluo-8 calcium fluorescence, antagonist; actives 1.5% (n = 360,000);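 active means inhibition above a per-plate cutoff, the mean inhibition of test compounds on that plate plus 3 SD, cut at about 49% in these data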
Target sequence (Q96RJ0 whole entry, looked up): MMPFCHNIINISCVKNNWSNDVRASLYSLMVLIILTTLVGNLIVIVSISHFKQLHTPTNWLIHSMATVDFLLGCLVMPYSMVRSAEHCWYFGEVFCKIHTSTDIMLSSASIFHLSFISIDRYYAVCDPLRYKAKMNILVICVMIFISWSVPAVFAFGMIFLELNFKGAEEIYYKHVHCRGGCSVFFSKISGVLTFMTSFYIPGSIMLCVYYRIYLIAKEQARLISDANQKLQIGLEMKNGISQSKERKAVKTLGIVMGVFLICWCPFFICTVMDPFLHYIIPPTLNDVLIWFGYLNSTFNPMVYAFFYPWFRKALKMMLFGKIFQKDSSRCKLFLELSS
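Test system – hTAAR1-expressing CHO RD-HGA16 cells, Gα16-coupled · Also added – β-PEA at EC80 concentration, post-compound challenge · Compound – 3 µM, single point · Incubation – dye loading 75 min at 37 °C, then 30 min room temperature · Measured by – Fluo-8 intracellular calcium dye fluorescence, real-time kinetic reads · Benchmarks – vehicle and agonist controls · Replicates – singlicate, one well per test compound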
rCAG binder = binds r(CAG) RNA repeats | inhibition, % at 3 µM | r(CAG) RNA repeat, TO-PRO-1 dye displacement fluorescence | actives 1.3% (n = 370,000);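 active means inhibition above the plate cutoff, the mean of all test compounds on that plate plus 3 SD, cut at about 35% in these data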;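 further: higher means more dye released from RNA so lower well fluorescence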
TAAR1 agonist = human TAAR1 agonism; actives 0.99% (n = 360,000); CHO RD-HGA16 TAAR1, Fluo-8 calcium fluorescence; vehicle wells 0%, saturating PEA agonist 100%; activation, % at 3 µM;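 active means activation above the mean activation of all test compounds in the run plus 3 SD, cut at about 38% in these data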
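Repeats: no replicates (n 1) | Material: CHO-derived RD-HGA16 cells with stable Gα16 and human TAAR1 | Technique: Kinetic Fluo-8 calcium fluorescence | Schedule: 17-24 h seeding, 75 min 37 °C dye, 30 min RT | Evaluation: % activation from peak over basal fluorescence ratio, DMSO-to-PEA scaled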
HCV NS3 hel inh = inhibitors of Hepatitis C virus NS3 helicase. actives 0.56% (n = 290,000). NS3 helicase DNA unwinding, Cy5 molecular beacon fluorescence. inhibition, % at 10.9 µM;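 active means inhibition above the mean of all tested compounds plus 3 SD, set per campaign, cut at about 35% in these data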
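test system = hepatitis C virus NS3 helicase domain fragment enzyme | reagent = annealed dual-labelled DNA beacon duplex, ATP-started | times = 1 h at 25 °C | detection = Cy5 fluorescence, 0 and 60 min reads | read-out basis = percent inhibition from t60/t0 fluorescence ratio | control set = DMSO and thioflavine S | replication = one well per compound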
HCV core dimer = HCV core protein dimerization inhibition. inhibition, % at 5 µM. actives 0.33% (n = 300,000). TR-FRET GST/Flag-core106 dimerization, 1536-well;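 active means inhibition above the mean of all tested compounds plus 3 SD, set per screening campaign, cut at about 45% in these data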
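Assay system: tagged HCV core106 pair (GST and Flag); medium: KF-containing HEPES buffer, pH 7.45, DTT, CHAPS, BSA; also added: Eu donor and XL665 acceptor anti-tag antibodies; dosing: 5 µM single dose; timing: compound-protein-antibody incubation 4 h at 22.5 °C; signal: TR-FRET 671 and 617 nm emission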
NS3 hel confirm = HCV NS3 helicase inhibition, confirmation assay. inhibition, % at 10.9 µM. actives 31% (n = 1,600). shares compounds with HCV NS3 hel inh. NS3 helicase DNA unwinding, Cy5 molecular beacon fluorescence;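 active means inhibition above the mean of all tested compounds plus 3 SD, cutoff set per campaign, cut at about 36% in these data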
DNA FID counter = counter-screen for HCV NS3 helicase inhibitors: DNA intercalator displacement; shares compounds with HCV NS3 hel inh; DNA fluorescent intercalator displacement, fluorescence; inhibition, % at 7.9 µM; actives 4% (n = 1,600); AID 1945; in the data active means inhibition above about 37%;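 further: higher means more displacement of ethidium bromide from the DNA hairpin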
nonsel antag count = counter-screen for TAAR1 antagonists: nonselective antagonists; shares compounds with TAAR1 antag; inhibition, % at 3 µM; actives 77% (n = 2,400); counterscreen cell line, calcium fluorescence, antagonist mode; in the data active means inhibition above about 22%;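 further: CHO-Ga16 host cells stimulated with ATP at an EC80 level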
TAAR1 antag conf = human TAAR1 antagonism, confirmed; shares compounds with TAAR1 antag; TAAR1-expressing cells, fluorescence antagonist read-out; inhibition, % at 3 µM; actives 40% (n = 2,400); in the data active means inhibition above about 49%;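 further: CHO-Ga16 host cells challenged with agonist PEA near its EC80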
Ga16 ag counter-1 = nonselective Ga16 agonist in TAAR1 antagonist counter-screen. actives 18% (n = 2,400). Ga16-expressing cells, calcium fluorescence, agonist counterscreen. activation, % at 3 µM. AID 651953. shares compounds with TAAR1 antag; in the data active means activation above about 12%
TAAR1 ag count = activates human TAAR1 in antagonist counter-screen; actives 2% (n = 2,400); shares compounds with TAAR1 antag; hTAAR1 cell line, fluorescence activation, agonist mode; activation, % at 3 µM; in the data active means activation above about 37%;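 further: CHO cells stably expressing TAAR1 with calcium dye readout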
TAAR1 ag conf = human TAAR1 agonism, confirmed | shares compounds with TAAR1 agonist | CHO RD-HGA16 TAAR1, Fluo-8 calcium fluorescence; scaled: DMSO 0%, maximal phenethylamine 100% | activation, % at 3 µM | actives 82% (n = 2,400);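 active means activation above a cutoff set at the run's mean compound activation plus 3 SD, cut at about 39% in these data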
Ga16 ag counter-2 = counter-screen for TAAR1 agonists: nonselective agonists in parental cells; shares compounds with TAAR1 agonist; CHO-Ga16 parental, Fluo-8 calcium fluorescence; normalized to maximal ATP response, DMSO zero; activation, % at 3 µM; actives 50% (n = 2,400); AID 651787;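 active means activation above the run cutoff, the mean activation over all tested wells plus 3 SD, cut at about 12% in these data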
TAAR1 desens = human TAAR1 agonist that also desensitizes the receptor. inhibition, % at 3 µM. shares compounds with TAAR1 agonist. actives 46% (n = 2,400). CHO RD-HGA16 hTAAR1, Fluo-8 calcium, beta-PEA response inhibition. AID 651951;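 active means inhibition above the run cutoff, the mean inhibition of all test compounds plus 3 SD, cut at about 49% in these data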;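 further: beta-PEA stimulus applied at its EC80; loss of beta-PEA calcium signal after compound pretreatment read as receptor desensitization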
Ga16 nonsel ant = counter-screen for TAAR1 agonists: nonselective Ga16 antagonists | shares compounds with TAAR1 agonist | CHO-Ga16 ATP-induced calcium, Fluo-8 fluorescence | inhibition, % at 3 µM | actives 39% (n = 2,400) | AID 651952;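 active means inhibition above the plate's mean compound inhibition plus 3 SD, computed per plate, cut at about 22% in these data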
Of the large screens only hits and unclear results are named; the others gave an inactive call (follow-up assays come after a bar, where shown). Hits are enriched below; roughly 3.7% of the tested compounds scored in any of these assays.

CCOC(=O)c1ccc(NC(=O)c2cc(S(=O)(=O)N3CCOCC3)cn2C)cc1	none
OC(c1ccccc1)(c1ccccc1)C1CCN(CCCOc2ccncc2)CC1	none (no result: HCV NS3 hel inh, HCV core dimer)
O=C(O)c1cccc(NC(=S)NC(=O)c2ccc3ccccc3c2)c1	TAAR1 agonist 72.8, HCV NS3 hel inh 40.7 | NS3 hel confirm 58.3 | DNA FID counter inactive | TAAR1 ag conf inactive | Ga16 ag counter-2 30.8 | TAAR1 desens inactive | Ga16 nonsel ant inactive
CC(C)C[C@@H]1COc2cccc(N3CCSCC3)c2S(=O)(=O)N1C	none (no result: TAAR1 antag, TAAR1 agonist, HCV NS3 hel inh, HCV core dimer)
Cc1ccc(C)c2[nH]c(=O)c(C(c3nnnn3Cc3ccco3)N3CCc4ccccc4C3)cc12 (configuration not stated)	TAAR1 agonist 52.2, HCV NS3 hel inh 39.0 | NS3 hel confirm inactive | DNA FID counter inactive | TAAR1 ag conf 58.5 | Ga16 ag counter-2 inactive | TAAR1 desens inactive | Ga16 nonsel ant inactive
COc1cccc(NC(=O)COc2cc(O)c3c(c2)OC(C)(C)CC3=O)c1	TAAR1 antag 60.0, HCV NS3 hel inh 83.1 | NS3 hel confirm inactive | DNA FID counter inactive | nonsel antag count 27.4 | TAAR1 antag conf inactive | Ga16 ag counter-1 inactive | TAAR1 ag count inactive
CC(C)CCN1CCN=C1Nc1ccccc1	TAAR1 antag 108.3, HCV NS3 hel inh 49.6 | NS3 hel confirm inactive | DNA FID counter inactive | nonsel antag count inactive | TAAR1 antag conf inactive | Ga16 ag counter-1 inactive | TAAR1 ag count inactive
COc1ccc2c(c1)CCCN2C(=O)C1CCCN(S(=O)(=O)c2cc(OC)ccc2OC)C1 (configuration not stated)	none (no result: TAAR1 antag, TAAR1 agonist, HCV NS3 hel inh, HCV core dimer)
O=C(C1CCN(S(=O)(=O)c2ccc3[nH]c(=O)oc3c2)CC1)N1CCCN(Cc2ccccc2)CC1	none (no result: TAAR1 antag, TAAR1 agonist, HCV NS3 hel inh, HCV core dimer)
COC1=C[C@H](C(=O)NCc2ccc(Br)cc2)[C@H](C)[C@@H](c2ccccc2)CC1=O	none (no result: TAAR1 antag, TAAR1 agonist, HCV NS3 hel inh, HCV core dimer)
N=C1/C(=C\c2ccc(-c3ccc(C(=O)O)cc3)o2)C(=O)N=C2SC=C(c3ccccc3)N12	TAAR1 antag 53.7, HCV NS3 hel inh 36.5 (no result: HCV core dimer) | NS3 hel confirm 72.6 | DNA FID counter inactive | nonsel antag count 45.0 | TAAR1 antag conf 62.5 | Ga16 ag counter-1 16.0 | TAAR1 ag count inactive
